# Test results from ChEMBL document CHEMBL4002644, “Discovery of GBT440, an Orally Bioavailable R-State Stabilizer of Sickle Cell Hemoglobin” (ACS Med Chem Lett, 2017).
# Key:
# Cytochrome P450 1A2 = biological target: T1, Cytochrome P450 1A2 (Homo sapiens, UniProt P05177); assay: Inhibition of CYP1A2 in human liver microsomes using phenacetin as substrate after 5 to 15 mins; assay type: ADME
# T1 sequence (P05177 whole entry): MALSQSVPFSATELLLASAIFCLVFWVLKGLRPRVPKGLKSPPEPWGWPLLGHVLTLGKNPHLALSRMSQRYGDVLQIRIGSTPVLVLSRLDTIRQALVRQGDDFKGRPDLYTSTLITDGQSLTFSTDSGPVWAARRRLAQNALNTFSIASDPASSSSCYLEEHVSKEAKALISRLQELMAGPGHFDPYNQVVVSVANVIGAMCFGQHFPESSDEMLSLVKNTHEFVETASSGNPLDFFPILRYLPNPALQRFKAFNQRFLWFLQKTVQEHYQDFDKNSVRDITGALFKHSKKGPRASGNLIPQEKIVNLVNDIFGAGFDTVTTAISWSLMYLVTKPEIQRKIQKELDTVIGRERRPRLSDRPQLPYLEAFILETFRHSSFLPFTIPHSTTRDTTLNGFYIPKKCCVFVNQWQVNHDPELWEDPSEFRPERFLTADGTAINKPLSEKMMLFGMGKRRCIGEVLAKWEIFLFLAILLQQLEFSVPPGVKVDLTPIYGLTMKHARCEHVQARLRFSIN
# Method in brief: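 Pooled human liver microsomes incubated with phenacetin as the CYP1A2-specific probe substrate across a range of test-compound concentrations. IC50 derived from inhibition of probe metabolism.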
# [1] = Half life in dog blood; assay type: ADME, tissue-based, Canis lupus familiaris
# Cytochrome P450 2C19 [2] = biological target: T2, Cytochrome P450 2C19 (Homo sapiens, UniProt P33261); assay: Time dependent inhibition of CYP2C19 in human liver microsomes using S-Mephentoin as substrate; assay type: ADME
# Cytochrome P450 2D6 = Cytochrome P450 2D6 (Homo sapiens, UniProt P10635); assay: Inhibition of CYP2D6 in human liver microsomes using bufuralol as substrate after 5 to 15 mins; assay type: ADME
# Method in brief: (§1)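 Pooled human liver microsomes were incubated with isozyme-specific probe substrates: S-mephenytoin for CYP2C19 and bufuralol for CYP2D6.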
# [3] = test system: Hemoglobin HbA (Homo sapiens), P69905+P68871 [E7V]; assay: Induction of R-state stabilization of Hb betaGlu6Val mutant in sickle disease patient purified HbS/HbA mixture assessed as change from baseline of partial pressure of O2 at which HbS is 50% saturated with O2 at 500 uM preincubated for 45 mins followed by oxygenation for 10 mins and subsequent deoxygenation by hemoximetry relative to control
# Method in brief: (§2)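 Oxygen equilibrium curves were run on a Hemox Analyzer using Hb purified from sickle disease blood (an HbA/HbS mixture) at 25 μM. Compound was tested at 30 μM, or at 500 μM where noted. The read-out was the % change from baseline in the pO2 at which HbS is 50% saturated (Δp50).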
# [4] = Half life in Sprague-Dawley rat plasma at 7.2 to 120 mg/kg, po by LC-MS/MS analysis; assay type: ADME, organism-based
# Cytochrome P450 2C19 [5] = biological target: T2, Cytochrome P450 2C19; assay: Inhibition of CYP2C19 in human liver microsomes using S-Mephentoin as substrate after 5 to 15 mins; assay type: ADME; method in brief: as §1
# Rattus norvegicus = assay: Dose normalized AUC (0 to infinity) in Sprague-Dawley rat at 7.2 to 120 mg/kg, po by LC-MS/MS analysis; assay type: ADME, organism-based; details: in vivo
# Method in brief: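 Rat oral PK: AUC(0–∞) divided by the oral dose, expressed as (ng·h/mL)/(mg/kg).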
# [6] = Oral bioavailability in dog; assay type: ADME, organism-based, Canis lupus familiaris; details: in vivo
# [7] = Half life in dog plasma; assay type: ADME, cell-free, Canis lupus familiaris
# [8] = test system: Hemoglobin HbA (Homo sapiens), P69905+P68871 [E7V]; assay: Induction of R-state stabilization of Hb betaGlu6Val mutant in sickle cell disease transfused human whole blood assessed as change from baseline of partial pressure of O2 at which HbS is 50% saturated with O2 at 1 mM preincubated for 45 mins followed by 20 mins oxygenation/deoxygenation cycle by hemoximetry relative to control
# Method in brief: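 Whole blood from transfused SCD subjects, at 20% hematocrit (Hb 1 mM), was run with compound at 1 mM. Oxygen equilibrium curves were measured by hemoximetry. The value is the % change from baseline in the pO2 giving 50% O2 saturation (Δp50).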
# [9] = Oral bioavailability in Sprague-Dawley rat at 7.2 to 120 mg/kg by LC-MS/MS analysis; assay type: ADME, organism-based; details: in vivo
# Cytochrome P450 3A4 [10] = biological target: T3, Cytochrome P450 3A4 (Homo sapiens, UniProt P08684); assay: Inhibition of CYP3A4 using in human liver microsomes using testosterone as substrate after 5 to 15 mins; assay type: ADME
# Method in brief: (§3)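 CYP3A4 inhibition was measured in pooled human liver microsomes using an isozyme-specific probe substrate: midazolam for line 1 and testosterone for line 2.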
# Cytochrome P450 3A4 [11] = biological target: T3, Cytochrome P450 3A4; assay: Inhibition of CYP3A4 using in human liver microsomes using midazolam as substrate after 5 to 15 mins; assay type: ADME; method in brief: as §3
# [12] = Half life in monkey plasma; assay type: ADME, cell-free, Macaca mulatta; details: rhesus monkey
# Cytochrome P450 2C8 = biological target: T4, Cytochrome P450 2C8 (Homo sapiens, UniProt P10632); assay: Inhibition of CYP2C8 in human liver microsomes using paclitaxel as substrate after 5 to 15 mins; assay type: ADME
# T4 sequence (P10632 whole entry): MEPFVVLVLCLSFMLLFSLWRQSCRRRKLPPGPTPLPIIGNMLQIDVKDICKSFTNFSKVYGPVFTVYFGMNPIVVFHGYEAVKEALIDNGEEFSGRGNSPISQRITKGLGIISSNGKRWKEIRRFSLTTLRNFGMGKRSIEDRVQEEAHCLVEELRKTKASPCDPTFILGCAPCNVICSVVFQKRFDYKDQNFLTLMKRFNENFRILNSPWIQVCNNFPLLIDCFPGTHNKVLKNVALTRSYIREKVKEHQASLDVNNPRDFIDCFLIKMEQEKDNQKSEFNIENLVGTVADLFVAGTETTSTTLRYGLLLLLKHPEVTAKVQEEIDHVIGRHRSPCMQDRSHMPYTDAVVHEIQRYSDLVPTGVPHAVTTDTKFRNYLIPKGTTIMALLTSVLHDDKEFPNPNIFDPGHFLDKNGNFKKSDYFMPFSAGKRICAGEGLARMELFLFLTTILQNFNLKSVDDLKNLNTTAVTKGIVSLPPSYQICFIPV
# Cytochrome P450 3A4 [13] = biological target: T3, Cytochrome P450 3A4; assay: Time dependent inhibition of CYP3A4 using in human liver microsomes using testosterone as substrate; assay type: ADME
# Homo sapiens = species: Homo sapiens; assay: Induction of R-state stabilization of sickle cell Hb betaGlu6Val mutant purified from sickle cell patient assessed as inhibition of KH2PO4-induced polymerization by measuring change from baseline of delay time for onset of polymerization at 75 uM preincubated for 1 hr followed by deoxygenation for …; set-up: scale not given: the % may be the effect or the level left
# [14] = test system: Hemoglobin HbA (Homo sapiens), P69905+P68871 [E7V]; assay: Induction of R-state stabilization of Hb betaGlu6Val mutant in sickle disease patient purified HbS/HbA mixture assessed as change from baseline of partial pressure of O2 at which HbS is 50% saturated with O2 at 30 uM preincubated for 45 mins followed by oxygenation for 10 mins and subsequent deoxygenation by hemoximetry relative to control; method in brief: as §2
# Cytochrome P450 2C9 = Cytochrome P450 2C9 (Homo sapiens, UniProt P11712); assay: Inhibition of CYP2C9 in human liver microsomes using tolbutamide as substrate after 5 to 15 mins
# [15] = Ratio of drug level in Sprague-Dawley rat RBC to plasma at 7.2 to 120 mg/kg, po by LC-MS/MS analysis; assay type: ADME, organism-based; details: red blood cells (RBC) / plasma
# Blood = assay: Half life in Sprague-Dawley rat blood at 7.2 to 120 mg/kg, po by LC-MS/MS analysis; assay type: ADME, organism-based; details: in vivo
# [16] = Half life in monkey blood; assay type: ADME, tissue-based, Macaca mulatta; details: rhesus monkey
# [17] = Oral bioavailability in monkey; assay type: ADME, organism-based, Macaca mulatta; details: rhesus monkey, in vivo
# Cytochrome P450 3A4 [18] = biological target: T3, Cytochrome P450 3A4; assay: Time dependent inhibition of CYP3A4 using in human liver microsomes using midazolam as substrate; assay type: ADME
# T3 sequence (P08684 whole entry): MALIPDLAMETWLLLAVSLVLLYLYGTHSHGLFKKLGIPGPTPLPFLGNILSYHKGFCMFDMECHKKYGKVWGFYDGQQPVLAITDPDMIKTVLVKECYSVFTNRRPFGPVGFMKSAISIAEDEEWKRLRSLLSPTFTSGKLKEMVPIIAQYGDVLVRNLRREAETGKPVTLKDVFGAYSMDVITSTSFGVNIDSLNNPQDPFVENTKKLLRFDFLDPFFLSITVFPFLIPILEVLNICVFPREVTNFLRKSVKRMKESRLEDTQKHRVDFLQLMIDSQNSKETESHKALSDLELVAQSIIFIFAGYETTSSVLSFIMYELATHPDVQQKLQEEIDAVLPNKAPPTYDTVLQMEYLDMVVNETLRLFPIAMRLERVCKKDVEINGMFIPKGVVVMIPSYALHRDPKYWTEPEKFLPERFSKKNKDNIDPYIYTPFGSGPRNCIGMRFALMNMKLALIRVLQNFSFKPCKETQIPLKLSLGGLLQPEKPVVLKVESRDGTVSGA
# T2 sequence (P33261 whole entry): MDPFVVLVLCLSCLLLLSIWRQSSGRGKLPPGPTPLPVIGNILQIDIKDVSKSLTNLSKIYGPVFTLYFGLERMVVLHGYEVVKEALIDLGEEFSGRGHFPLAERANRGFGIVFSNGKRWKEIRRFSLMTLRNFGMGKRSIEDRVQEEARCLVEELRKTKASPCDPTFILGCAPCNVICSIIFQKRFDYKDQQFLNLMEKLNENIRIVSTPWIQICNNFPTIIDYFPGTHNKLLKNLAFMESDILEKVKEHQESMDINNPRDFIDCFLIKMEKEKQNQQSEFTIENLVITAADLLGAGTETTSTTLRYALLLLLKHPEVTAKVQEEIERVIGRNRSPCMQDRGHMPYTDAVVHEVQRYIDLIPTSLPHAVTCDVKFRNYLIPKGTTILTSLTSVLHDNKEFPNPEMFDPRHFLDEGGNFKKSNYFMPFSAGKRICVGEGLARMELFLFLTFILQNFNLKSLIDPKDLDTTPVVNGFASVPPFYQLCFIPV
# Chain of Cytochrome P450 2C9 (P11712 whole entry): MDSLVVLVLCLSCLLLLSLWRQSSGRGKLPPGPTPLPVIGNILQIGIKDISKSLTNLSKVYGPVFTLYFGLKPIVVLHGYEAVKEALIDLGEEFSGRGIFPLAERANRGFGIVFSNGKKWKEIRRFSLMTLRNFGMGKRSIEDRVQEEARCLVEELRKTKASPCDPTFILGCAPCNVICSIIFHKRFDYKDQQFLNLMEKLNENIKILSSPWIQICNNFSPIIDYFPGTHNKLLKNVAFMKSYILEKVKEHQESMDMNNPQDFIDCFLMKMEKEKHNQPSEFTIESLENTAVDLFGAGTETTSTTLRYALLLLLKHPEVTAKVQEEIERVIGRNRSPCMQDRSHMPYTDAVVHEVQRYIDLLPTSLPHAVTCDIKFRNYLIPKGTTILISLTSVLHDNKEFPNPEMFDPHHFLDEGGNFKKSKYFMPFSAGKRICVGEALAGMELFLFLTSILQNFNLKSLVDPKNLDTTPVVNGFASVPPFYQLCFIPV
# Chain of Cytochrome P450 2D6 (P10635 whole entry): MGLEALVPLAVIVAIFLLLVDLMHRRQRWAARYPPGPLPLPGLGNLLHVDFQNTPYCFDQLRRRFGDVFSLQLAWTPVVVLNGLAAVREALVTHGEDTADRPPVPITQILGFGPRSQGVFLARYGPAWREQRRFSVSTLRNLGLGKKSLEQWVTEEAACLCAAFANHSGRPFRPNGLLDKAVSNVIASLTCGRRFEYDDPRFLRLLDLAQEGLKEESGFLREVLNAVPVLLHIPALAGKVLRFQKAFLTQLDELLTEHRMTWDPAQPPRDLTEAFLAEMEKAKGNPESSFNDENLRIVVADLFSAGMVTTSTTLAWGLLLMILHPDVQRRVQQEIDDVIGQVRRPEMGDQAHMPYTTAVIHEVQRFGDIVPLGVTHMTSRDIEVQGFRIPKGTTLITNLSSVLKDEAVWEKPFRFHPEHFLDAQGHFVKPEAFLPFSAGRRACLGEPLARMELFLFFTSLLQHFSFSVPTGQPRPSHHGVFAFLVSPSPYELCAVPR
structure (smiles),measurement,setting,value
CC(C)n1nccc1-c1ncccc1COc1cccc(O)c1C=O [VOXELOTOR],IC50,Cytochrome P450 1A2,58.6 µM
same,half-life,[1],1200 min
same,TDI,Cytochrome P450 2C19 [2],Not Active
same,IC50,Cytochrome P450 2D6,148 µM
same,Activity,[3],2.6%
same,half-life,[4],1200 min
same,IC50,Cytochrome P450 2C19 [5],20 µM
same,AUC/dose,Rattus norvegicus,326806 ng·h/mL/mg/kg
same,bioavailability,[6],37%
same,half-life,[7],1200 min
same,Activity,[8],79.8%
same,bioavailability,[9],60%
same,IC50,Cytochrome P450 3A4 [10],12.5 µM
same,IC50,Cytochrome P450 3A4 [11],81.9 µM
same,half-life,[12],1200 min
same,IC50,Cytochrome P450 2C8,7.9 µM
same,TDI,Cytochrome P450 3A4 [13],Not Active
same,Activity,Homo sapiens,206%
same,Activity,[14],72.1%
same,IC50,Cytochrome P450 2C9,8.5 µM
same,Kp,[15],150
same,t1/2,Blood,19.1 h
same,half-life,[16],1200 min
same,bioavailability,[17],36%
same,TDI,Cytochrome P450 3A4 [18],Not Active
